High-throughput results as filed in PubChem BioAssay.
Only some compounds are listed: those with a hit (about 0.55% of all), similar ones and a draw of the others.
TRPML3 agonist: human TRPML3 channel agonists, primary screen, cell-based, HEK293 TRPML3-YFP, Fluo-8 calcium fluorescence, 3 µM. Mucolipin-3 (Homo sapiens), Q8TDD5. 100% = the carbachol control signal. activation, % at 3 µM. 220,000 tested, 0.29% active;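 active means activation above its plate's cutoff, the mean activation of the plate's test wells plus 3 SD, cut at about 12% in these data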
Target sequence (Q8TDD5 whole entry, looked up): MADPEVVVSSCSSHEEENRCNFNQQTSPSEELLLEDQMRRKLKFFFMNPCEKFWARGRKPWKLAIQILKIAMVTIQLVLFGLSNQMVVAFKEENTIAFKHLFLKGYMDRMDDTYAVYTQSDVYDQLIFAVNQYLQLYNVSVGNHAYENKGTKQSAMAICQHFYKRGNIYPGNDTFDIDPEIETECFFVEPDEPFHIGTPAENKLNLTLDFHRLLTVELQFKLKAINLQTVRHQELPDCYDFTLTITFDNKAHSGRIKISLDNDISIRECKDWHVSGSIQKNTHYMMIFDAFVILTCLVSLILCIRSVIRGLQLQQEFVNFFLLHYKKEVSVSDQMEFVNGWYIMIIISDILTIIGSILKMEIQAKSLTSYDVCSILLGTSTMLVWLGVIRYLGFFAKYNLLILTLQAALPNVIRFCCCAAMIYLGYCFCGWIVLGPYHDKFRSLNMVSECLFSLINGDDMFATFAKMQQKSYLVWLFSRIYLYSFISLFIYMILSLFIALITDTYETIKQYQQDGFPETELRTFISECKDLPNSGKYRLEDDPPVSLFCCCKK
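Test system: HEK293 cells stably carrying human TRPML3-YFP; Doses: single dose, 3 µM final nominal compound, 0.3% DMSO final; Schedule: dye loading 1 h 37 °C then 30 min ambient, 125 s read; Technique: Fluo-8 calcium fluorescence; Benchmarks: high control carbachol 87 µM, low control DMSO.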
OXTR ag: human OXTR agonists, primary screen, fluorescence, CHO-OTR cells, Fluo-8 calcium | Oxytocin receptor (Homo sapiens), P30559 | Fluo-8 calcium fluorescence; normalized: DMSO 0%, oxytocin 100% | activation, % at 3 µM | 320,000 tested, 0.32% active | AID 2435, 2010;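 active means activation above the mean of all tested compounds plus 3 SD, cutoff set per screening run, cut at about 20% in these data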;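 further: peak over basal fluorescence ratio from a 100 s FLIPR kinetic read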
zfTRPN1 agonist: zebrafish TRPN1 channel agonists, primary screen, cell-based, HEK293, calcium fluorescence; transient receptor potential cation channel N1 (TRPN1/NompC), Danio rerio; activation, % at 3 µM; AID 1424, 2008; HEK293 zebrafish TRPN1-YFP, Fluo-8 calcium fluorescence; 100% = response to 87 µM carbachol; 220,000 tested, 0.18% active;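 active means activation above its plate's cutoff, the mean activation of test wells on that plate plus 3 SD, cut at about 19% in these data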
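Material: zebrafish TRPN1-YFP in HEK293 cells; Doses: single test compound dose, 3 µM nominal, 0.3% DMSO; Timing: dye loading 1 h at 37 °C, then 30 min room temperature; Technique: intracellular calcium fluorescence with Fluo-8; Benchmarks: high carbachol 87 µM, low DMSO alone.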
OXTR potentiate: human OXTR potentiators, primary screen, fluorescence, CHO-OTR cells, Fluo-8 calcium; Oxytocin receptor (Homo sapiens), P30559; Fluo-8 calcium fluorescence, potentiator mode; 0% = oxytocin EC15, 100% = EC100; activation, % at 3 µM; 320,000 tested, 0.061% active;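 active means activation above that plate's cutoff, the mean activation of tested compounds plus 3 SD, cut at about 6.6% in these data, passing the limit was not always enough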
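Measured by – Fluo-8 calcium dye fluorescence · Test system – human OTR in CHO cells · Dosing – one concentration, 3.0 µM compound · Controls – EC15 oxytocin alone as 0%, 75 nM oxytocin as 100% · Evaluation – normalized max/min fluorescence ratio, % activation · Timing – 6 min pre-incubation, 100 s read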
V1aR counter: agonists of human V1a receptor, primary screen, counter-screen for OXTR agonist project, fluorescence, CHO-V1R cells | Fluo-8 calcium fluorescence, agonist mode; 0% DMSO, 100% 3 nM vasopressin | activation, % at 3 µM | AID 2797, 2010 | Vasopressin V1a receptor (Homo sapiens), P37288 | 320,000 tested, 0.25% active;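 active means activation above the mean activation of all tested compounds plus 3 SD, per screening run, cut at about 20% in these data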;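 further: signal is peak over basal fluorescence ratio across a 100 second FLIPR read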
V1aR agonist cf: V1a receptor agonists, calcium signal, confirmation, Fluo-8 calcium fluorescence, CHO-V1R cells; shares compounds with V1aR counter; agonist; activation, % at 3 µM; 180 tested, 20% active;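 active means average activation exceeds primary screen hit cutoff, cut at about 21% in these data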;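 further: peak over basal fluorescence ratio during a 100 s FLIPR read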
OXTR ag counter: human OXTR agonists, counter-screen for V1R agonist project, fluorescence, CHO-OTR cells, triplicate. Fluo-8 calcium fluorescence. activation, % at 3 µM. shares compounds with V1aR counter. 180 tested, 10% active;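 active means mean activation over three repeats above the cutoff from the earlier oxytocin receptor agonist screen, cut at about 20% in these data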;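 further: peak over minimum fluorescence ratio within a 100 second FLIPR read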
Hits are given with their value; – = inactive; · = no result shown.

SMILES	TRPML3 agonist	OXTR ag	zfTRPN1 agonist	OXTR potentiate	V1aR counter	V1aR agonist cf	OXTR ag counter
O=C(Nc1ccc(S(=O)(=O)Nc2nccs2)cc1)c1ccccc1OC(F)F	·	–	·	–	–	·	·
Cc1cccc(C(=O)NNC(=O)C2CC2)c1	·	–	·	–	–	·	·
CC(NC(=O)Nc1ccc([N+](=O)[O-])cc1)C(c1ccccc1)N1CCOCC1 (centres undefined)	–	–	–	–	52.5	25.7	–
COc1cccc(-c2c(C(=O)N/N=C(\C)c3ccc(Cl)s3)nnn2-c2nonc2N)c1	·	–	·	–	25	–	–
Cc1cccc(N/C(N)=N/c2nc(C)cc(C)n2)c1	–	–	–	–	21	–	–
CCCCCCCCCCOC(=O)Cn1c(COc2ccccc2OC)[n+](C)c2ccccc21	·	–	·	–	56	–	–
Cc1ccc(S(=O)(=O)N2CCCC(C(=O)N(Cc3cccs3)C3CC3)C2)cc1 (centres undefined)	–	–	–	–	–	·	·
CCCCN(CC)S(=O)(=O)c1ccc(C(=O)Nc2nnc(-c3cccs3)o2)cc1	–	–	–	–	25.9	–	–
O=C(OCCN1C(=O)c2cccc3c(N4CCOCC4)ccc(c23)C1=O)c1ccccc1Cl	–	–	–	–	25.7	30.3	42.3
CCNC(=S)N(Cc1ccco1)Cc1cc2cc(OCC)ccc2[nH]c1=O	–	–	–	–	–	·	·
Cc1cc(C(C)(C)C)oc1C(=O)N(CC(=O)NC1CCCC1)c1ccc(F)cc1	–	–	–	–	–	·	·
COc1ccc(OC)c2c1C(=O)c1ccccc1C2=O	–	–	–	–	23.2	33.5	20.9
